Source: PubChem (The Scripps Research Institute Molecular Screening Center)
A selection: hits, their analogues and other compounds. The true share with any hit is near 2.3%.
OXTR potentiator: human OXTR potentiation; CHO-OTR cells, Fluo-8 calcium fluorescence, potentiator mode; 0% = oxytocin EC15, 100% = EC100; AID 2445; actives 0.061% (n = 320,000); activation, % at 3 µM;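 active means activation above that plate's cutoff, the mean activation of tested compounds plus 3 SD, cut at about 6.6% in these data, passing the limit was not always enough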;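 further: 100% uses oxytocin at 75 nM as the full agonist control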
Target sequence (P30559 whole entry, looked up): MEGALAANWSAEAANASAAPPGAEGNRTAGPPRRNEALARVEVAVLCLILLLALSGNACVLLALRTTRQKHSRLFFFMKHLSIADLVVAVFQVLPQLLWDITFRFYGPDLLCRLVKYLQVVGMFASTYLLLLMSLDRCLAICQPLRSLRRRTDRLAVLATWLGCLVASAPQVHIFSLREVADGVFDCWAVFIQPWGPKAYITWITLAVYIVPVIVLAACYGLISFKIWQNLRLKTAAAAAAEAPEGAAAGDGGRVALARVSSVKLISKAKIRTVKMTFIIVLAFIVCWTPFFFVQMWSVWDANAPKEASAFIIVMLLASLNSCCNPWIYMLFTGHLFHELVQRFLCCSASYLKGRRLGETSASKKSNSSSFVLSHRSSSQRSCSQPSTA
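Replication – single well per compound, singlicate · Assay system – CHO cell line stably expressing human OTR · Timing – 6 min pre-incubation, 100 s read · Measure – normalized max/min fluorescence ratio, % activation · Doses – 3.0 µM, one dose · Detection – Fluo-8 calcium dye fluorescence · Probe or stimulus – oxytocin near EC15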
OXTR agonist: agonists of human oxytocin receptor; P30559; CHO-OTR cells, Fluo-8 calcium fluorescence; normalized: DMSO 0%, oxytocin 100%; activation, % at 3 µM; actives 0.32% (n = 320,000); AID 2435;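 active means activation above the mean of all tested compounds plus 3 SD, cutoff set per screening run, cut at about 20% in these data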;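 further: peak over basal fluorescence ratio from a 100 s FLIPR kinetic read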
TAAR1 agonist: agonists of human TAAR1; Q96RJ0; CHO RD-HGA16 TAAR1, Fluo-8 calcium fluorescence; vehicle wells 0%, saturating PEA agonist 100%; activation, % at 3 µM; actives 0.99% (n = 360,000); AID 624467;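 active means activation above the mean activation of all test compounds in the run plus 3 SD, cut at about 38% in these data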
Target sequence (Q96RJ0 whole entry, looked up): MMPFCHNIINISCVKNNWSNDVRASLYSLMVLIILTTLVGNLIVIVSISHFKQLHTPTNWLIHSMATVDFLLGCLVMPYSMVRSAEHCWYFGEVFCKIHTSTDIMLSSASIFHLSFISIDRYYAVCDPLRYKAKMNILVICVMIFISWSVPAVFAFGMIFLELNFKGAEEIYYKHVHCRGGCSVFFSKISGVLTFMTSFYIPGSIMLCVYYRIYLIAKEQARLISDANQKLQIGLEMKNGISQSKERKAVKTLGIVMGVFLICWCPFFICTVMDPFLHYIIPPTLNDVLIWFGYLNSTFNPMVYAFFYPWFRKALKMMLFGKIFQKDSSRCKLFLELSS
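System: CHO-derived RD-HGA16 cells with stable Gα16 and human TAAR1 / Times: 17-24 h plating, Fluo-8 75 min 37 °C, 30 min RT / Technique: calcium-sensitive Fluo-8 signal, excitation 470-495, emission 515-575 nm / Measure: % activation relative to PEA EC100 response / Benchmarks: DMSO and PEA EC100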
TAAR1 antagonist: antagonists of human TAAR1; actives 1.5% (n = 360,000); inhibition, % at 3 µM; CHO RD-HGA16 TAAR1, Fluo-8 calcium fluorescence, antagonist; AID 624466; Q96RJ0;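 active means inhibition above a per-plate cutoff, the mean inhibition of test compounds on that plate plus 3 SD, cut at about 49% in these data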;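 further: 0% = DMSO plus EC80 beta-PEA response and 100% = DMSO alone without agonist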
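Test system – hTAAR1-expressing CHO RD-HGA16 cells, Gα16-coupled · Also added – β-PEA at EC80 concentration, post-compound challenge · Compound – 3 µM, single point · Incubation – dye loading 75 min at 37 °C, then 30 min room temperature · Measured by – Fluo-8 intracellular calcium dye fluorescence, real-time kinetic reads · Benchmarks – vehicle and agonist controls · Replicates – singlicate, one well per test compound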
V1R ag counter: counter-screen for oxytocin receptor agonists: human V1a receptor agonists; CHO-V1R cells, Fluo-8 calcium fluorescence, agonist mode; 0% DMSO, 100% 3 nM vasopressin; P37288; actives 0.25% (n = 320,000); activation, % at 3 µM;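 active means activation above the mean activation of all tested compounds plus 3 SD, per screening run, cut at about 20% in these data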;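 further: signal is peak over basal fluorescence ratio across a 100 second FLIPR read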
OXTR pot confirm: human OXTR potentiation, confirmation. shares compounds with OXTR potentiator. CHO-OTR cells, Fluo-8 calcium fluorescence; scaled from low-dose to maximal oxytocin. activation, % at 3 µM. 180 tested, under 10 active. AID 434985;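 active means mean percent activation over triplicates above a cutoff set from solvent-only control plates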;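 further: compounds tested in the presence of an EC15 dose of oxytocin; 0% = EC15 oxytocin with DMSO and 100% = EC100 oxytocin with DMSO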
TAAR1 ag conf: human TAAR1 agonism, confirmed | shares compounds with TAAR1 agonist | CHO RD-HGA16 TAAR1, Fluo-8 calcium fluorescence; scaled: DMSO 0%, maximal phenethylamine 100% | activation, % at 3 µM | actives 82% (n = 2,400);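 active means activation above a cutoff set at the run's mean compound activation plus 3 SD, cut at about 39% in these data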
Ga16 ag counter: nonselective agonism, TAAR1 counter-screen. shares compounds with TAAR1 agonist. CHO-Ga16 parental, Fluo-8 calcium fluorescence; normalized to maximal ATP response, DMSO zero. activation, % at 3 µM. actives 50% (n = 2,400). AID 651787;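 active means activation above the run cutoff, the mean activation over all tested wells plus 3 SD, cut at about 12% in these data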;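 further: 0% = DMSO wells and 100% = maximal ATP response on the peak over basal ratio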
TAAR1 desensitize: human TAAR1 agonist that also desensitizes the receptor; shares compounds with TAAR1 agonist; actives 46% (n = 2,400); CHO RD-HGA16 hTAAR1, Fluo-8 calcium, beta-PEA response inhibition; inhibition, % at 3 µM;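 active means inhibition above the run cutoff, the mean inhibition of all test compounds plus 3 SD, cut at about 49% in these data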;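 further: beta-PEA stimulus applied at its EC80; loss of beta-PEA calcium signal after compound pretreatment read as receptor desensitization; 0% = DMSO with beta-PEA at EC80 and 100% = DMSO alone without agonist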
Ga16 nonsel ant: nonselective Ga16 antagonism, counter-screen | shares compounds with TAAR1 agonist | CHO-Ga16 ATP-induced calcium, Fluo-8 fluorescence | inhibition, % at 3 µM | actives 39% (n = 2,400) | AID 651952;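 active means inhibition above the plate's mean compound inhibition plus 3 SD, computed per plate, cut at about 22% in these data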;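 further: 0% = EC80 ATP with DMSO and 100% = DMSO wells without ATP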
The depositor's hits bear a star; nt = no result shown.

SMILES	OXTR potentiator	OXTR agonist	TAAR1 agonist	TAAR1 antagonist	V1R ag counter	OXTR pot confirm	others
COc1ccc(NC(=O)c2cc(-c3ccccc3O)n[nH]2)cc1Cl	nt	nt	6	10	nt	nt
CCOC(=O)C1CCN(S(=O)(=O)c2ccc3c(c2)NC(=O)C(C)C(=O)N3)CC1 (centres undefined)	-7	1	0	-27	1	nt
C[C@H]1COC(=O)[C@@H](Cc2ccc(F)cc2)C/C=C\C[C@@H](CC(=O)NCCO)C(=O)N1	14*	2	8	9	1	-3
CC(C)c1ccc(NC(=O)Nc2nc(C(N)C(C)C)cs2)cc1 (centres undefined)	nt	nt	29	28	nt	nt
COc1ccc(-c2nc(CN3CCC(C(=O)NC4CCCC4)CC3)c(C)o2)cc1OC	16*	0	3	-18	0	-4
COc1ccc([N+](=O)[O-])cc1-n1cccc1	13*	0	-1	-11	0	-7
COc1ccccc1/C=C(\NC(=O)c1ccc(OC)c(OC)c1)C(=O)Nc1ccc([N+](=O)[O-])cc1	-10	-1	11	11	1	nt
CCOc1ccc(-c2c(C(=O)N/N=C/c3ccc(Cl)cc3)nnn2-c2nonc2N)cc1	23*	7	107*	26	11	11*	TAAR1 ag conf=113*;Ga16 ag counter=70*;TAAR1 desensitize=45;Ga16 nonsel ant=13
Cc1nn(-c2ccc([N+](=O)[O-])cc2)c2c1C(c1cccc(Br)c1)N1C(=N2)C(=O)Nc2ccccc21 (centres undefined)	4	0	2	6	0	nt
COc1ccc(C2C=C(c3ccc(C)cc3)Nc3ncnn32)cc1 (centres undefined)	nt	nt	-2	5	nt	nt
O=C(Nn1c(C2CCC2)nc2ccccc2c1=O)C1CCC1	13*	-2	11	4	-1	-8
COC(=O)[C@]12C[C@H](CC(=O)NCCc3ccccc3OC)C(=O)N(Cc3ccc4c(c3)OCO4)C1=C[C@H](COCc1ccccc1)O[C@@H]2C	nt	nt	nt	nt	nt	nt	Ga16 ag counter=6;Ga16 nonsel ant=12
Cc1cccc(/C=C/c2onc(C)c2S(=O)(=O)N2CCC(C(=O)NC(C)(C)C)CC2)c1	-14	0	-2	9	0	nt
CCN(CC(=O)Nc1c(F)cccc1F)C(=O)/C=C/c1ccc2ccccc2n1	21*	0	6	-12	0	-5
COc1ccc(NC(=O)c2cc([N+](=O)[O-])ccc2N2CCCCC2)cc1OC	1	-2	-1	-3	-2	nt
CCCOc1ccc(-c2c(C(=O)N/N=C/c3ccc(C)cc3)nnn2-c2nonc2N)cc1	22*	1	37	-68	1	3
O=C(NCCN=C1NS(=O)(=O)c2ccccc21)c1ccco1	-1	0	nt	nt	0	nt
c1ccc2c(NC3CCCC3)nnc(NC3CCCC3)c2c1	-14	-2	4	-4	-1	nt
CCC(=O)Nc1cccc(NC(=O)CSc2nnnn2Cc2ccccc2)c1	-12	-1	5	-4	1	nt
Cc1ccc(C)c(NC(=O)CCN2C(=O)C3CC=CCC3C2=O)c1 (centres undefined)	15*	1	16	3	1	-3
O=C(Nc1ccon1)c1ccc(OC2CCCC2)cc1	-4	-1	6	5	3	nt
Cc1cc(CNC(=O)COc2ccccc2)c2ccccc2n1	nt	nt	2	-12	nt	nt
O=C(NNC(=O)c1ccc(-c2ccccc2)cc1)c1ccccc1	12*	2	0	-1	1	-9
O=C(CN1CCN(C2CCCCC2)CC1)Nc1ccc(Br)cc1	1	2	5	-19	2	nt
CC1CCc2nn(CC(=O)NCc3ccco3)cc2C1 (centres undefined)	13*	-1	1	-14	1	-3
SMILES	OXTR potentiator	OXTR agonist	TAAR1 agonist	TAAR1 antagonist	V1R ag counter	OXTR pot confirm	others
O=c1[nH]c2ccc(NC(=S)Nc3ccccc3)cc2[nH]1	-10	1	7	-8	1	nt
O=C(/C=C/c1ccc([N+](=O)[O-])cc1)c1cccnc1	13*	3	3	-29	1	-6
Cc1ccc(-n2nc(C(=O)c3ccccc3)n3c(=O)c(Cc4ccccc4)nnc23)cc1	9.9*	-1	8	-1	-2	0
CCOC(=O)c1c(C)[nH]c(C(=O)CN2C(=O)NC(C)(C)C2=O)c1C	nt	nt	4	-30	nt	nt
O=C(Nc1ccccc1Cl)C1CCCN1C(=O)OCc1ccccc1 (centres undefined)	-6	-2	-1	-20	0	nt
Cc1c(C(=O)NCCc2ccccc2)oc2ccccc12	11*	-2	-2	5	-1	-10
CCOC(=O)c1ccc(S(=O)(=O)N2CCNCC2)cc1	13*	1	6	11	6	-4
Cc1cccnc1Nc1ncnc(N)c1[N+](=O)[O-]	11*	1	1	-8	1	-4
CCCCOCC1CN(Cc2ccccc2OC)S(=O)(=O)c2cc(Cl)ccc2O1 (centres undefined)	nt	nt	1	-3	nt	nt
COc1ccc(N2CCN(C(=O)C3CCN(S(=O)(=O)c4ccc5c(c4)oc(=O)n5C)CC3)CC2)cc1	13*	2	5	-11	1	-5
CCc1ccc(NC(=O)Cc2ccc(NC3=NC4CS(=O)(=O)CC4S3)cc2)cc1 (centres undefined)	8.3*	0	5	-33	0	-4
CCOC(=O)c1cnc2cc(-c3ccc(C)cc3)nn2c1-c1ccccc1	14*	2	7	30	1	-11
Cc1cc(SCC(=O)c2ccc(Cl)cc2)nc(=O)[nH]1	12*	0	-1	-14	2	1
Cc1nc2ccc(NC(=O)c3cccc(S(=O)(=O)N(C)c4ccccc4)c3)cc2s1	-9	0	nt	nt	5	nt
